Screening data deposited in PubChem BioAssay by The Scripps Research Institute Molecular Screening Center.
A selection: hits, their analogues and other compounds. The true share with any hit is near 2%.
STAT3 act: increases IL-6 driven STAT3 reporter signal | activation (% of control), % at 5.6 µM | hit rate 0.91% among 190,000 | U3A cells, IL-6 STAT3-luciferase reporter, luminescence; 100% = signal with IL-6 EC80 alone;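 active = activation above the screen-wide mean of compound activation plus 3 SD, cut at about 130% in these data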;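 note: 0% = background luminescence of wells with medium and substrate only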
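system = STAT3-luciferase reporter U3A cells | reagent = IL-6 stimulus at 33 ng/mL final | timing = 1 h compound pre-exposure, 6 h IL-6 stimulation, 37 °C | measured by = luminescence | evaluation = % activation versus median of IL-6-stimulated wells | control set = IL-6-only wells as 100% reference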
STAT3 inh: inhibitors of IL-6 induced STAT3 signaling. U3A cells, IL-6 STAT3-luciferase reporter, luminescence; host cell line lacks STAT1. inhibition, % at 5.5 µM. hit rate 0.89% among 190,000. AID 862;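 active = inhibition above the mean inhibition across all screened compounds plus 3 SD, cut at about 44% in these data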;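 note: 0% = DMSO only wells and 100% = 100 µM nifuroxazide control wells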
HSP90 refold inh: HSP90 refolding inhibition in rabbit reticulocyte lysate. luciferase refolding luminescence, 3 h. inhibition, % at 5.6 µM. hit rate 0.91% among 290,000. AID 1789;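 active = inhibition above the screen-wide mean plus 3 SD, computed separately per campaign, cut at about 16% in these data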;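 note: 0% = DMSO wells and 100% = 60 µM geldanamycin wells; inhibitors lower the luminescence because luciferase stays unfolded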
STAT1 blocker: STAT1 signaling inhibition; hit rate 0.35% among 200,000; AID 920; inhibition, % at 5.5 µM; NIH 3T3 STAT1-luciferase reporter, IFN-gamma, luminescence;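 active = inhibition above a set limit, the mean inhibition across all tested compounds plus 3 SD, cut at about 34% in these data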;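 note: 0% = IFN-gamma with DMSO and 100% = IFN-gamma with 300 µM nifuroxazide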
HSP90 confirm: confirmation of HSP90 inhibitors. shares compounds with HSP90 refold inh. rabbit reticulocyte lysate, luciferase refolding luminescence, 3 h. inhibition, % at 5.9 µM. hit rate 64% among 2,300. AID 1846; in the data active = inhibition above about 18%;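 note: 0% = vehicle wells and 100% = reference inhibitor wells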
FLuc counter: counter-screen for HSP90 inhibitors: inhibitors of firefly luciferase. shares compounds with HSP90 refold inh. purified native firefly luciferase, luminescence. inhibition, % at 5.9 µM. hit rate 48% among 2,300;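 active = inhibition above the mean inhibition of all tested sample wells plus 3 SD, cut at about 10% in these data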;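 note: 0% = DMSO with luciferase and 100% = wells lacking luciferase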
Target sequence (P08659 whole entry, looked up): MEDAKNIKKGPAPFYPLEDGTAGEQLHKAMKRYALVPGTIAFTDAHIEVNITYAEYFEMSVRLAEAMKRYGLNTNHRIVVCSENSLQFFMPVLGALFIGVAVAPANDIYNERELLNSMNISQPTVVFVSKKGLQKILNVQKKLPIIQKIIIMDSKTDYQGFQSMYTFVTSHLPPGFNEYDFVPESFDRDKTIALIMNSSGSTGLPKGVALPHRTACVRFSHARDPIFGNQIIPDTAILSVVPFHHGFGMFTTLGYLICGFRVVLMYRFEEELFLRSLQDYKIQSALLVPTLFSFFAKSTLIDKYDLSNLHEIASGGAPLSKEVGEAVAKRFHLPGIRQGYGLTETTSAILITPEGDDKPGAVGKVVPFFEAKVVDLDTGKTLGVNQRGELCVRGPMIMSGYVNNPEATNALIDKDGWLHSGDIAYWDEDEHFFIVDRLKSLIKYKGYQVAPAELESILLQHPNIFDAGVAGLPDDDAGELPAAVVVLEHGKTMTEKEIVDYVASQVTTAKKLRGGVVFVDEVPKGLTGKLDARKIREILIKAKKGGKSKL
Numbers without * were called inactive; · = no result given.

SMILES	STAT3 act	STAT3 inh	HSP90 refold inh	STAT1 blocker	HSP90 confirm	FLuc counter
CCc1c(C)[nH]c(C(=O)OCc2ccccc2)c1C	98	7	24*	-59	-2	-13
c1ccc(-c2nc3cc4ccccc4cc3[nH]2)nc1	28	86*	26*	44*	72*	66*
O=[N+]([O-])c1ccc(NC2CCCC2)cc1	101	-1	20*	-6	-7	-12
COCCn1c(SCC(=O)N2CCC(C)CC2)nc2ccccc2c1=O	98	6	5	1	·	·
CC(C)CC(=O)N1CC(=O)Nc2ccc(F)cc2C1c1ccccc1 (configuration not stated)	·	·	39*	·	-6	-10
Cc1ccc(NC(=O)CC(C)CC(=O)NCc2ccccc2)cc1Cl (configuration not stated)	·	·	-2	·	·	·
Cc1c(/C(O)=C2/C(=O)C(=O)N(Cc3cccnc3)C2c2cccs2)cnn1-c1ccccc1 (configuration not stated)	79	24	55*	-44	55*	53*
Cc1ccc(S(=O)(=O)/N=C2\C=C(Nc3cccc(C(=O)O)c3)C(=O)c3ccccc32)cc1	·	·	96*	·	92*	-8
N#CCC(=O)Nc1ccc(C(=O)OCC(=O)c2ccc3c(c2)OCCO3)cc1	84	22	20*	-17	32*	-3
COC(=O)c1ccc(C2NC(=O)c3c(sc(C)c3C)N2)cc1 (configuration not stated)	·	·	-2	·	·	·
CCOC(=O)Cc1ccc2sc(-c3ccccc3)nc2c1	93	8	1	-43	·	·
Cc1cc(C)c(C#N)c(SCc2nnc(-c3ccccc3[N+](=O)[O-])o2)n1	107	-3	-4	-43	·	·
COc1cc2c(cc1OC)CN(C(=O)CN1CCN(S(=O)(=O)c3ccc(C)c(C)c3)CC1)CC2	·	·	1	·	·	·
Cc1ccc(-c2nc(-c3ccccn3)no2)cc1	10	107*	94*	90*	98*	94*
COc1ccc(OCc2cccc(C(=O)Nn3cc([N+](=O)[O-])cn3)c2)cc1	61	49*	18*	88*	62*	28*
NC(=O)c1cc(S(=O)(=O)NCc2ccc(Br)cc2)cs1	·	·	-1	·	·	·
CN(CCC1CCOCC1)C(=O)CC1C(=O)NCCN1Cc1ccccc1F (configuration not stated)	·	·	-4	·	·	·
Cc1ccccc1C(=O)N1CCC(C(=O)NC2CCCCCC2)CC1	·	·	20*	·	-2	-9
CCn1cc(S(=O)(=O)c2ccc(Cl)cc2)c(=O)c2cc(OC)ccc21	·	·	-3	·	·	·
COc1ccc(C(=O)Nn2c(C)nc3ccccc3c2=O)cc1	·	·	7	·	·	·
COc1cccc(C(=O)O/N=C(\N)c2ccccn2)c1	·	·	67*	·	85*	91*
OCCC1CN(Cc2cccc3nccnc23)CCN1Cc1ccc(F)cc1 (configuration not stated)	·	·	6	·	·	·
Cc1ccc(-n2c(C)cc(C(=O)NS(=O)(=O)c3ccc(C)cc3)c2C)cc1	118	-23	0	-6	·	·
CCOc1ccc2nc(NC(=O)CSc3cn[nH]n3)sc2c1	·	·	19*	·	25*	14*
O=C(/C=C/c1ccco1)Nc1sc2c(c1C(=O)O)CCC2	113	-4	-1	-15	·	·
SMILES	STAT3 act	STAT3 inh	HSP90 refold inh	STAT1 blocker	HSP90 confirm	FLuc counter
COc1ccccc1NC(=O)O/N=C(\N)c1ccccc1	·	·	17*	·	-1	-13
CC(C)c1ccc(/C=N/NC(=O)c2cccc(Cl)c2)cc1	108	-4	-2	-95	·	·
Cc1ccc(C(=O)CN2C(=O)c3ccccc3S2(=O)=O)cc1	·	·	24*	·	57*	-9
O=C(COc1ccc(Cl)cc1Cl)N/N=C/c1ccc(OC2OC(CO)C(O)C(O)C2O)cc1 (configuration not stated)	·	·	-1	·	·	·
CC(=O)Nc1ccc(CC(=O)NCCC(c2ccccc2)c2ccccc2)cc1	·	·	3	·	·	·
Cc1ccc(-c2nc(N/N=C/c3ccncc3)c3ccccc3n2)cc1	25	90*	47*	78*	80*	56*
COc1ccc2c(c1)Cc1sc(NC(C)=O)nc1-2	99	5	32*	-49	2	-10
COc1cccc(/C=N/Nc2ncccc2[N+](=O)[O-])c1OC	·	·	67*	·	77*	70*
COc1cccc(NC(=O)c2cc3cccc(OC)c3o/c2=N\O)c1	·	·	11	·	·	·
COc1cccc(-c2cc3nc4c(c(NCC(C)(C)CN(C)C)n3n2)CCCC4)c1	108	-8	46*	-45	44*	3
CCN(CC)CCN(C(=O)c1ccc(Br)s1)c1nc2cc3c(cc2s1)OCCO3	97	14	51*	-12	-3	-17
CCc1ccc(C(=O)Cn2ccsc2=N)cc1	·	·	21*	·	11	-8
CCCCn1c(N)c(N(CC(C)C)C(=O)c2cc(C)oc2C)c(=O)[nH]c1=O	·	·	-5	·	·	·
CC(=O)Nc1ccc(S(=O)(=O)N2CCN(C(=O)c3ncoc3-c3ccccc3C)CC2)cc1	·	·	2	·	·	·
Nc1cccc2c1C(=O)N(CCOc1ccccc1F)C2=O	·	·	30*	·	51*	45*
Cc1c(C)c2ccc(OCC(=O)Nc3ccccn3)c(C)c2oc1=O	·	·	96*	·	100*	91*
CCOc1ccc(C(C(=O)NCC2CCCO2)N(C(=O)c2snc(C(N)=O)c2N)c2ccc3c(c2)OCCO3)cc1 (configuration not stated)	·	·	-1	·	·	·
CCc1nnc(NC(=O)c2cc3c(s2)CCCCC3)s1	92	13	1	-22	·	·
COC(=O)c1c(N)sc(C(=O)NCCc2ccccc2)c1C	·	·	87*	·	87*	82*
Cc1ccc(C(=O)NCCc2ccccc2)cc1	·	·	62*	·	78*	74*
C[n+]1cccc(C2C(C#N)=C(N)Oc3c2ccc2ccccc32)c1 (configuration not stated)	·	·	18*	·	-2	-14
CCCNC(=O)CCn1cc(-c2ccc(OC)cc2)nc1-c1ccncc1	·	·	-5	·	·	·
Cc1cc2ccccc2c(=O)n1CC(=O)NCC(=O)N(C)C1CCCCC1	108	-9	28*	-4	-7	-10
CCOc1ccc2ccccc2c1/C=N/NC(=O)c1ccc(C)nc1	·	·	-4	·	·	·
CC(C)Oc1cccc(C(=O)NC(=S)Nc2ccccc2)c1	102	-2	23*	-50	20*	8
SMILES	STAT3 act	STAT3 inh	HSP90 refold inh	STAT1 blocker	HSP90 confirm	FLuc counter
Cc1cccc(C2c3[nH]c4ccccc4c3CCN2C(=O)c2cc3c([nH]c2=O)CCCC3)n1 (configuration not stated)	127	-25	6	13	·	·
COc1cccc(C(=O)O/N=C(\N)c2ccccn2)c1OC	·	·	53*	·	64*	72*
O=C(O)c1ccc(COc2ccc3ccccc3c2)o1	·	·	67*	·	75*	30*
O=C(COc1ccc(Cl)cc1)NCc1nnc(SCC(=O)Nc2ccccc2)o1	101	6	37*	13	-1	-6
Fc1cccc2sc(Nc3nnc(-c4ccco4)o3)nc12	112	-12	7	-35	·	·
Cc1csc(NC(=O)c2cc3c(s2)CCCCC3)n1	20	97*	61*	68*	79*	77*
Cc1nc2sc(-c3ccccc3)cc2c(=O)n1-n1cccc1	101	5	-1	-49	·	·
Cc1sc2ncnc(SCC(=O)c3ccc(O)cc3O)c2c1C	·	·	19*	·	-10	-11
Cc1ccc2nc(-c3ccc(N)cc3)sc2c1	·	·	50*	·	69*	66*
C[n+]1c(/C=C/c2ccc(O)cc2)ccc2ccccc21	·	·	5	·	·	·
